# Measurements published in ChEMBL document CHEMBL1158886, “Melophlins C-O, thirteen novel tetramic acids from the marine sponge Melophlus sarassinorum” (J Nat Prod, 2003).
# Active and inactive are the calls of the source. The calls are words filed in the database; no cut-off is given here.
# Tests used:
# TF-1 = test: Cytotoxicity against human TF1 cells; type: functional, cell-based
# HeLa = test: Cytotoxicity against human HeLa cells; type: functional, cell-based
# Artemia salina = test: Toxicity against Artemia salina; type: organism-based
# Bacillus subtilis = test: Antimicrobial activity against Bacillus subtilis 168 at 5 and 10 ug after 24 hrs by agar diffusion method; type: functional, organism-based
# In short: (§1)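 Paper disks (5 mm) loaded with 5 or 10 µg of compound in MeOH, set on LB agar plates seeded with the test bacterium. Incubated 24 h at 37 °C, then inhibition zone diameters recorded. Disks carrying solvent only served as controls.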
# Staphylococcus aureus = test: Antimicrobial activity against Staphylococcus aureus ATCC 25923 at 5 and 10 ug after 24 hrs by agar diffusion method; type: functional, organism-based; in short: as §1
# Candida albicans = test: Antimicrobial activity against Candida albicans at 5 and 10 ug after 24 hrs by agar diffusion method; type: functional, organism-based
# In short: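 Disks (5 mm) carrying 5 or 10 µg of compound in MeOH were placed on YPD agar plates inoculated with C. albicans. Inhibition zones were read after 24 h at 27 °C. Solvent-only disks served as controls.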
Structure (SMILES),Activity (TF-1),Activity (HeLa),IC50 (Artemia salina),Activity (Bacillus subtilis),Activity (Staphylococcus aureus),Activity (Candida albicans)
CC(C)CCCCCCCCC/C(O)=C1\C(=O)C(C)N(C)C1=O (configuration not stated),inactive,inactive,,,,
CCC(C)CCCCCCCC/C(O)=C1\C(=O)C(C)N(C)C1=O (configuration not stated),inactive,inactive,,,,
CCC(C)CCCCCCCCCC/C(O)=C1\C(=O)CN(C)C1=O (configuration not stated) [MELOPHLIN I],inactive,inactive,52.6 µg/mL,,,
CC(C)CCCCCCCCCCCC/C(O)=C1\C(=O)CN(C)C1=O,inactive,inactive,,,,
CCCCCCCCCCCCC/C(O)=C1\C(=O)CN(C)C1=O [MELOPHLIN G],inactive,inactive,48.8 µg/mL,,,
CCCCCCCC(C)CCC/C(O)=C1\C(=O)C(C)N(C)C1=O (configuration not stated) [MELOPHLIN C],inactive,inactive,36.6 µg/mL,Active,Active,Active
CC(C)CCCCCCCCCCC/C(O)=C1\C(=O)CN(C)C1=O,inactive,inactive,,,,
CCCCCCCCCCC/C(O)=C1\C(=O)C(C)N(C)C1=O (configuration not stated),inactive,inactive,,,,
